Reference: ChEMBL document CHEMBL1770084, “An inhibitor-like binding mode of a carbonic anhydrase activator within the active site of isoform II” (Bioorg Med Chem Lett, 2011)

Assays:
[1] = biological target: Carbonic anhydrase 12 (Homo sapiens) (UniProt O43570); assay: Activation of human transmembrane carbonic anhydrase 12 preincubated for 15 mins by CO2 hydration stopped-flow assay
[2] = biological target: Carbonic anhydrase 2 (Homo sapiens) (UniProt P00918); assay: Activation of human carbonic anhydrase 2 activity at 20 uM after 15 mins by CO2 hydration stopped-flow assay relative to control
Outline: (§1)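 hCA II (10 nM) held with test compound at 20 µM (stated as 20 lM in the footnote) for 15 min to 144 h before assay. Activity then read by stopped-flow CO2 hydrase assay. Values are % of initial enzyme activity with no test compound, which is set to 100%.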

[3] = biological target: Carbonic anhydrase 2 (Homo sapiens) (UniProt P00918); assay: Activation of human carbonic anhydrase 2 activity at 20 uM after 24 hrs by CO2 hydration stopped-flow assay relative to control; outline: as §1
[4] = biological target: Carbonic anhydrase 2 (Homo sapiens) (UniProt P00918); assay: Activation of human cytosolic carbonic anhydrase 2 preincubated for 15 mins by CO2 hydration stopped-flow assay
[5] = biological target: Carbonic anhydrase 1 (Homo sapiens) (UniProt P00915); assay: Binding affinity to human cytosolic carbonic anhydrase 1
Sequence of Carbonic anhydrase 1 (Homo sapiens) (P00915 2-261 limits assumed): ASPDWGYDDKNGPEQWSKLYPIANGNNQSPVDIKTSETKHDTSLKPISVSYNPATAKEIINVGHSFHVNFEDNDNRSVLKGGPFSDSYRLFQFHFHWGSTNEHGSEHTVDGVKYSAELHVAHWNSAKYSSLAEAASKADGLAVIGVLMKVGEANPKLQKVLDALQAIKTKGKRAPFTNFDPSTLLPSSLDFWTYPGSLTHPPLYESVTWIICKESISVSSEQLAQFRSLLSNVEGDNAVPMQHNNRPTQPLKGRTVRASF

[6] = biological target: Carbonic anhydrase 14 (Homo sapiens) (UniProt Q9ULX7); assay: Binding affinity to human transmembrane carbonic anhydrase 14
Sequence of Carbonic anhydrase 14 (Homo sapiens) (Q9ULX7 whole entry): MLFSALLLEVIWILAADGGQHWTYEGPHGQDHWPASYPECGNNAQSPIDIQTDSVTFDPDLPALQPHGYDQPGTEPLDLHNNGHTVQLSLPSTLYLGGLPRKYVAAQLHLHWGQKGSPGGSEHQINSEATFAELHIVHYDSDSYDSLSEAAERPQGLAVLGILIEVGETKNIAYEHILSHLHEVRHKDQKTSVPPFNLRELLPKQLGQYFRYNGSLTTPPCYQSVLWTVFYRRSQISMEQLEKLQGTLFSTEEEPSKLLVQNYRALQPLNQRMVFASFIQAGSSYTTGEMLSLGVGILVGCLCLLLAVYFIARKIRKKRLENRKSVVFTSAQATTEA

[7] = biological target: Carbonic anhydrase 2 (Homo sapiens) (UniProt P00918); assay: Inhibition of human carbonic anhydrase 2 activity at 20 uM after 48 hrs by CO2 hydration stopped-flow assay relative to control; outline: as §1
[8] = biological target: Carbonic anhydrase 2 (Homo sapiens) (UniProt P00918); assay: Activation of human carbonic anhydrase 2 activity at 20 uM after 1 hr by CO2 hydration stopped-flow assay relative to control; outline: as §1
[9] = biological target: Carbonic anhydrase 12 (Homo sapiens) (UniProt O43570); assay: Binding affinity to human transmembrane carbonic anhydrase 12
[10] = biological target: Carbonic anhydrase 1 (Homo sapiens) (UniProt P00915); assay: Activation of human cytosolic carbonic anhydrase 1 preincubated for 15 mins by CO2 hydration stopped-flow assay
[11] = biological target: Carbonic anhydrase 2 (Homo sapiens) (UniProt P00918); assay: Inhibition of human carbonic anhydrase 2 activity at 20 uM after 144 hrs by CO2 hydration stopped-flow assay relative to control; outline: as §1
[12] = biological target: Carbonic anhydrase 2 (Homo sapiens) (UniProt P00918); assay: Activation of human carbonic anhydrase 2 activity at 20 uM after 36 hrs by CO2 hydration stopped-flow assay relative to control; outline: as §1
[13] = biological target: Carbonic anhydrase 2 (Homo sapiens) (UniProt P00918); assay: Binding affinity to human cytosolic carbonic anhydrase 2
[14] = biological target: Carbonic anhydrase 7 (Homo sapiens) (UniProt P43166); assay: Binding affinity to human cytosolic carbonic anhydrase 7
Sequence of Carbonic anhydrase 7 (Homo sapiens) (P43166 whole entry): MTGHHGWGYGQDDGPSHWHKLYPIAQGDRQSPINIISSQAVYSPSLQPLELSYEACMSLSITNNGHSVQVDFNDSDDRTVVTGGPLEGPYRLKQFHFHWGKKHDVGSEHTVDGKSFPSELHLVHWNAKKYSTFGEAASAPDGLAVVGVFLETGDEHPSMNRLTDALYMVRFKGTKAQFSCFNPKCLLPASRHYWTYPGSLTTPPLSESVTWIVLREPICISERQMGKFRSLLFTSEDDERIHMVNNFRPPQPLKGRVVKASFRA

[15] = biological target: Carbonic anhydrase 2 (Homo sapiens) (UniProt P00918); assay: Inhibition of human carbonic anhydrase 2 activity at 20 uM after 96 hrs by CO2 hydration stopped-flow assay relative to control; outline: as §1
[16] = biological target: Carbonic anhydrase 14 (Homo sapiens) (UniProt Q9ULX7); assay: Activation of human transmembrane carbonic anhydrase 14 preincubated for 15 mins by CO2 hydration stopped-flow assay
[17] = biological target: Carbonic anhydrase 2 (Homo sapiens) (UniProt P00918); assay: Inhibition of human carbonic anhydrase 2 activity at 20 uM after 72 hrs by CO2 hydration stopped-flow assay relative to control; outline: as §1
[18] = biological target: Carbonic anhydrase 9 (Homo sapiens) (UniProt Q16790); assay: Activation of human transmembrane carbonic anhydrase 9 preincubated for 15 mins by CO2 hydration stopped-flow assay
[19] = biological target: Carbonic anhydrase 9 (Homo sapiens) (UniProt Q16790); assay: Binding affinity to human transmembrane carbonic anhydrase 9
[20] = biological target: Carbonic anhydrase 2 (Homo sapiens) (UniProt P00918); assay: Activation of human carbonic anhydrase 2 activity at 20 uM after 12 hrs by CO2 hydration stopped-flow assay relative to control; outline: as §1
[21] = biological target: Carbonic anhydrase 7 (Homo sapiens) (UniProt P43166); assay: Activation of human cytosolic carbonic anhydrase 7 preincubated for 15 mins by CO2 hydration stopped-flow assay

Sequence of Carbonic anhydrase 12 (Homo sapiens) (O43570 whole entry): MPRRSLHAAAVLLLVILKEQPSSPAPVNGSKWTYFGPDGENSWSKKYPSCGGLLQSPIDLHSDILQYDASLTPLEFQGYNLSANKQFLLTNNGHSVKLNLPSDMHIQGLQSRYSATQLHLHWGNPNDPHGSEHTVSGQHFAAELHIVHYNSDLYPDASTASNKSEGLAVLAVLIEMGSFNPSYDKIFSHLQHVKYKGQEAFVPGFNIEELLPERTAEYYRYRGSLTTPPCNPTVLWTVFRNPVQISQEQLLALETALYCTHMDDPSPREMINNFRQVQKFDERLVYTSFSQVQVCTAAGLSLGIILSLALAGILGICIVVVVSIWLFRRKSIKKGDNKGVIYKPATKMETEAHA

## Cc1cc(C)[n+](CCc2c[nH]cn2)c(C)c1
[1]
  Ka: 0.96 µM
[2]
  Activity: 156%
[3]
  Activity: 149%
[4]
  Ka: 18 µM
[5]
  Activity: 3.15 µM
[6]
  Activity: 0.08 µM
[7]
  inhibition: 65%
[8]
  Activity: 153%
[9]
  Activity: 0.08 µM
[10]
  Ka: 3.15 µM
[11]
  inhibition: 3%
[12]
  Activity: 147%
[13]
  Activity: 3.15 µM
[14]
  Activity: 3.15 µM
[15]
  inhibition: 5%
[16]
  Ka: 0.08 µM
[17]
  inhibition: 14%
[18]
  Ka: 0.76 µM
[19]
  Activity: 0.08 µM
[20]
  Activity: 154%
[21]
  Ka: 7.71 µM
